Screening data deposited in PubChem BioAssay by several laboratories.
CHOP inhibitor – inhibitors of CHOP promoter induction, primary screen, cell-based, unfolded protein response, luciferase reporter. inhibition, % at 10 µM. 220,000 compounds, 3.8% hits. CHO-K1 CHOP-promoter luciferase, tunicamycin-induced, 15-18 h;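 active = compounds that reduced the stress-induced luciferase reporter signal by more than about 70% of percent inhibition, limit read from the data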;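 note: 0% = tunicamycin plus vehicle and 100% = wells without tunicamycin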
UPR XBP1 act – activators of adaptive XBP1 UPR arm, primary screen, cell-based, CHO-XBP1 luciferase reporter, luminescence, uHTS | 330,000 compounds, 0.33% hits | IRE1-XBP1 UPR activation; percent of tunicamycin response, DMSO as zero | activation, % at 20 µM;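 active = versus positive control, 20 µM dose yields 30% or more activation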;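 note: 100% = tunicamycin at 10 µg/mL and 0% = DMSO only wells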
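Material – CHO cell line with stable XBP1 luciferase reporter · Buffer or medium – F12 plus 10% FBS · Compound – single point, 20 µM final compound, 1% DMSO · Schedule – 16-18 h cell attachment at 37 °C, then 6 h compound exposure · Signal – Steady-Glo luminescence read · Benchmarks – high control tunicamycin 10 µg/mL final, low control DMSO vehicle only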
CHOP UPR activ – activators of apoptotic CHOP UPR arm, primary screen, cell-based, CHO-CHOP luciferase reporter, luminescence, uHTS; 330,000 compounds, 0.34% hits; activation, % at 10 µM; AID 449763, 2010; UPR activation; percent of tunicamycin response over DMSO baseline;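 active = at 10 µM dose, activation of 40% or more, normalized to positive control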;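 note: 100% = tunicamycin at 10 µg/mL and 0% = DMSO alone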
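System: CHO CHOP reporter cells. Amount: 500 cells per well. Buffer or medium: F12 medium, 10% FBS. Compound dosing: one dose, 10 µM in 0.5% DMSO. Incubation: 6 h compound exposure at 37 °C after overnight seeding. Technique: Steady-Glo luciferase luminescence. Benchmarks: tunicamycin and DMSO controls.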
PvdQ acylase – P. aeruginosa PvdQ acylase inhibitors, primary screen, biochemical, fluorescence, plate reader and imaging, single point. inhibition, % at 10 µM. PvdQ acylase [Pseudomonas aeruginosa LESB58]. purified PvdQ acylase. 340,000 compounds, 0.063% hits; in the data active = inhibition above about 30%, passing the limit was not always enough;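 note: 0% = vehicle neutral wells and 100% = reference inhibitor wells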
CHOP inh conf – retest of CHOP induction inhibitors, confirmation, cell-based; shares compounds with CHOP inhibitor; CHO-CHOP promoter luciferase reporter, tunicamycin-induced, luminescence; inhibition, % at 10 µM; 2,100 compounds, 45% hits; AID 504437, 2011;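 active = mean of three repeat readings of reporter signal inhibition above a set limit, cut at about 70% in these data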;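 note: 0% = tunicamycin plus vehicle and 100% = wells lacking tunicamycin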
* marks the source's active call; other numbers are inactive results; . = no result given. This is one part of a sample in which hits are shown more often than they occur.

SMILES	CHOP inhibitor	UPR XBP1 act	CHOP UPR activ	PvdQ acylase	CHOP inh conf
CCN1CC(C)C(O)(c2ccccc2)CC1C (centres undefined)	6.0	-1.2	0.4	-9.9	.
Nc1nc(C(F)(F)F)cc(=O)n1N	0.6	-3.9	-0.4	-2.5	.
Cc1ccc(NC(=O)NC(=O)CN2C(=O)NC3(CCCCCCC3)C2=O)c(C)c1	105.0*	3.1	-1.0	-6.6	90.9*
CC(=O)OCc1c(C(F)(F)F)nn(C)c1Oc1ccccc1	-12.3	3.6	-3.8	8.4	.
Fc1ccc(Nc2ccnc(Nc3ccc(F)cc3)n2)cc1	20.4	0.8	7.5	-12.5	.
Cc1cc(N/N=C/c2ccc(O)cc2O)nc(-n2nc(C)cc2C)n1	-13.9	.	.	10.9	.
Cc1ccc(S(=O)(=O)NNC(=O)c2cccc(O)c2)cc1	14.2	-0.2	-3.3	-6.8	.
C=CS(=O)(=O)c1ccc(Oc2ccc(S(=O)(=O)C=C)cc2)cc1	.	-5.9	-7.0	-18.6	119.6*
O=C(N/N=C/c1cccc([N+](=O)[O-])c1)c1cccc2cc[nH]c12	100.6*	-2.3	1.7	9.3	-14.1
Cc1ccc(C(=O)OCC(=O)N2CCC(c3ccccc3)=N2)cc1	.	-2.2	-0.8	-10.4	.
Oc1ccc(/C=N/Nc2nc(-c3ccc(Cl)cc3)cc(C(F)(F)F)n2)cc1	102.3*	3.2	5.2	1.6	98.1*
CC1CCCCN1C(=S)NCCc1ccccc1 (centres undefined)	-2.7	-3.1	1.0	-9.8	.
O=C(CSc1nc2ccc(Cl)cc2[nH]1)c1c[nH]c2ccccc12	101.1*	-0.9	0.9	-14.7	26.0
NC(=O)C1CCN(C(=O)CCC(=O)c2cccs2)CC1	.	-1.5	1.3	11.2	.
COC(=O)C1=NNC2(C)C(=O)N(c3ccc(C)cc3)C(=O)C12 (centres undefined)	22.0	0.2	-1.2	-5.9	.
Cc1ccc2[nH]c(=O)c(C3C(C#N)=C(N)Oc4c3ccc3cccnc43)cc2c1 (centres undefined)	97.5*	1.8	-0.4	-1.0	28.0
CCOc1cc(CNc2ccc(O)cc2)ccc1OCc1ccc(Cl)cc1Cl	103.3*	-7.1	12.0	-8.1	111.6*
CCOC(=O)CCCCC(=O)c1[nH]c(=O)[nH]c1CSc1nnc2c3cc(Br)ccc3n(C)c2n1	102.6*	2.1	-0.9	.	6.1
COc1ccc(C(=O)NCC(=O)OCc2ccc(Cl)cc2Cl)cc1OC	.	0.4	-0.7	-9.0	.
CCn1c(C)nc2cc(-c3nc4n(n3)Cc3ccccc3-4)ccc21	.	-14.8	-12.4	-2.3	138.5*
CO[C@H]1O[C@@H]2O[C@@]3(C)CC[C@H]4[C@H](C)CC[C@@H]([C@H]1C)[C@@]24OO3	.	0.9	3.3	.	.
COc1cc(OC)nc(-n2ncc(Br)c(Br)c2=O)n1	111.0*	.	.	-11.1	118.5*
Cc1ccc(N2CC(C(=O)Nc3nnc(SCC(N)=O)s3)CC2=O)cc1 (centres undefined)	.	-0.5	1.2	-13.9	.
O=C(CN1c2ccccc2Sc2ccccc21)NNC(=O)Nc1cccc(Cl)c1	103.1*	-0.6	1.9	-12.9	117.5*
Cc1ccc(-n2nnnc2-c2ccccc2)cc1	0.7	2.2	3.1	-3.4	.
SMILES	CHOP inhibitor	UPR XBP1 act	CHOP UPR activ	PvdQ acylase	CHOP inh conf
C=CCOC(=O)C1=C(C)NC(SCC(N)=O)=C(C#N)C1c1cccs1 (centres undefined)	-2.4	-5.3	-1.1	-19.9	.
Cc1ccc(-c2cc(-c3ccccc3C)[nH]n2)c(O)c1	102.4*	3.6	9.2	4.1	9.2
O=c1[nH]cc(N(CCO)CCO)c(=O)[nH]1	-16.4	-3.5	0.7	2.1	.
C/C(=N\NC(=O)COc1ccc(C(C)(C)C)cc1)c1ccc(N2CCOCC2)cc1	101.4*	8.4	-0.4	-2.6	92.3*
FC(F)(F)c1cccc(NC(=S)Nc2ccc(Cl)cc2Cl)c1	105.2*	-4.1	0.9	-12.8	100.7*
CCOc1cc(CNc2ccc(N3CCCCC3)cc2)cc(Br)c1OCC(=O)NC(C)(C)C	16.8	-2.9	2.4	16.4	.
CCOC(=O)c1nc2sc(C)c(C)c2c(=O)[nH]1	2.6	-2.9	6.3	-7.6	.
CCCc1cc(=O)[nH]c(Nc2ccc(Cl)cc2)n1	11.0	-4.8	-1.4	-10.8	.
CNc1ccc(Br)cc(C(=O)/C=C/c2ccc(Cl)cc2Cl)c1=O	103.2*	-3.8	5.0	-9.0	-29.8
COc1ccc(/C=C2\C(=O)NC(=S)N2C(=O)c2ccc(F)cc2)cc1	97.3*	.	.	4.4	25.9
COCCn1c(SCC(=O)NC2CCCC2)nnc1-c1ccco1	.	-5.3	-1.2	-6.5	.
Cc1ccc2nc(N3C(=O)C(O)=C(C(=O)c4cc5ccccc5o4)C3c3cccs3)sc2c1 (centres undefined)	33.6	2.3	4.6	-4.8	.
Cc1ccccc1Nc1nc(-c2sc(NC(=O)c3ccc([N+](=O)[O-])cc3)nc2C)cs1	33.9	4.0	3.9	.	.
O=C1ON=C(c2ccccc2)/C1=C/c1ccco1	104.1*	9.5	2.9	-9.4	-79.6
C/C(N)=C(/C#N)C(=O)COC(=O)C1CCC(C(C)(C)C)CC1 (centres undefined)	97.3*	0.4	3.7	-7.0	86.7*
Cc1nn(C)c2nc(-c3cccs3)cc(C(F)(F)F)c12	58.7	-1.1	-1.9	8.6	.
O=C(O)CCC(NC(=O)c1ccccc1C(=O)O)C(=O)O (centres undefined)	-0.4	.	.	.	.
Cc1ccc(S(=O)(=O)NC2CCCCC2)cc1	.	-0.8	1.9	-7.0	.
Cc1ccc(Nc2nc(N)c([N+](=O)[O-])c(NCc3ccccc3)n2)cc1	103.8*	16.5	2.0	-11.3	35.1
Cc1ccc(O)c(-c2cc(-c3ccccc3F)[nH]n2)c1	104.0*	6.0	2.1	-9.2	7.5
O=C(N=Nc1c(O)[nH]c2ccccc12)c1cccc(S(=O)(=O)N2CCCCC2)c1	96.8*	14.1	2.8	-5.1	-26.7
Cc1ccc(OCC(=O)N/N=C/c2cn[nH]c2-c2ccc(Cl)c(Cl)c2)cc1	99.2*	-0.9	-1.4	-9.3	72.4*
O=C(COc1ccccc1)Nc1sc2c(c1C(=O)NCc1cccnc1)CCCC2	97.7*	1.3	5.0	-3.0	-55.5
CN1CCC2(CCN3CCc4c(oc5ccccc45)C3C2)N(C)C1=O (centres undefined)	-3.6	.	.	.	.
O=S(=O)(Nc1ccccc1)c1ccc(Oc2ncc(C(F)(F)F)cc2Cl)cc1	108.9*	1.8	0.1	-5.4	114.7*
O=S(=O)(O)c1cccc2c(N=Nc3ccc(O)c4ncccc34)cccc12	.	.	.	-2.1	.
S=C(Nc1ccc(Cl)c(Cl)c1)NC1CCCCC1	103.3*	2.5	2.6	-14.4	23.5
Cc1cccc(C(=O)NNC(=O)c2cc3cc4ccccc4nc3s2)c1	103.1*	-3.5	-0.6	10.1	5.6
